Reference: ChEMBL document CHEMBL2046325, “Synthesis and SAR-study for novel arylpiperazine derivatives of 5-arylidenehydantoin with α₁-adrenoceptor antagonistic properties” (Bioorg Med Chem, 2012)

Assays:
[1] = target: T1, Adrenergic receptor alpha-1 (Rattus norvegicus, UniProt P15823+P23944+P43140); assay: Displacement of [3H]prazosin from alpha1 adrenoceptor in rat cerebral cortex after 30 mins by beta scintillation counting; assay type: tissue-based
T1 sequence (P15823 whole entry): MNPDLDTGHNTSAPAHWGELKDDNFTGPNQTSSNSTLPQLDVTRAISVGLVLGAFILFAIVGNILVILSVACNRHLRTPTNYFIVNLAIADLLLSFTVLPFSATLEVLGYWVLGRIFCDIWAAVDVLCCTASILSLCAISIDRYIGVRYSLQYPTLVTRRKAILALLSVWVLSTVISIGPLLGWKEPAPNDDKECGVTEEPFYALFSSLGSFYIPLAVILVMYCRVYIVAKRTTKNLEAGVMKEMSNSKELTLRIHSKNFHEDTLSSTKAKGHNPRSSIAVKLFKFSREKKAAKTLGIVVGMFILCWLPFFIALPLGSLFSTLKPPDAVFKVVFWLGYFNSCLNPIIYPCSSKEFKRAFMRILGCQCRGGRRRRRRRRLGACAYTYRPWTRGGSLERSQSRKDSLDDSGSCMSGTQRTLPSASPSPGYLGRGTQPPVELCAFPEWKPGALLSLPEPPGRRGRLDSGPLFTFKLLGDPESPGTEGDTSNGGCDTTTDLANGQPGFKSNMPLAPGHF
T1 sequence (P23944 whole entry): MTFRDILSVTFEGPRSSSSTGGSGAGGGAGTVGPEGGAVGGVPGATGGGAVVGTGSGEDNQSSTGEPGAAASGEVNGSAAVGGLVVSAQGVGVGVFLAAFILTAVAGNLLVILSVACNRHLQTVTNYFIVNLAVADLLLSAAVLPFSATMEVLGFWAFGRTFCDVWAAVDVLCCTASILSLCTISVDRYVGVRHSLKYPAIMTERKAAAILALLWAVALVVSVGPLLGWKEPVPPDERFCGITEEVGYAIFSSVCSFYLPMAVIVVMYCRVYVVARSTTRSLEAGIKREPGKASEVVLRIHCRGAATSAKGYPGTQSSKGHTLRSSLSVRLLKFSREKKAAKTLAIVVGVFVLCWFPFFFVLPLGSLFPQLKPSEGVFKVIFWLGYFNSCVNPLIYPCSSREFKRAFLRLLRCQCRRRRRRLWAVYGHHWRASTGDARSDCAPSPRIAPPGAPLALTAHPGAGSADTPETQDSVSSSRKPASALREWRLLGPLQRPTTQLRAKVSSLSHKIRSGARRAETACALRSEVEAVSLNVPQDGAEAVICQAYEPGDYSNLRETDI
T1 sequence (P43140 whole entry): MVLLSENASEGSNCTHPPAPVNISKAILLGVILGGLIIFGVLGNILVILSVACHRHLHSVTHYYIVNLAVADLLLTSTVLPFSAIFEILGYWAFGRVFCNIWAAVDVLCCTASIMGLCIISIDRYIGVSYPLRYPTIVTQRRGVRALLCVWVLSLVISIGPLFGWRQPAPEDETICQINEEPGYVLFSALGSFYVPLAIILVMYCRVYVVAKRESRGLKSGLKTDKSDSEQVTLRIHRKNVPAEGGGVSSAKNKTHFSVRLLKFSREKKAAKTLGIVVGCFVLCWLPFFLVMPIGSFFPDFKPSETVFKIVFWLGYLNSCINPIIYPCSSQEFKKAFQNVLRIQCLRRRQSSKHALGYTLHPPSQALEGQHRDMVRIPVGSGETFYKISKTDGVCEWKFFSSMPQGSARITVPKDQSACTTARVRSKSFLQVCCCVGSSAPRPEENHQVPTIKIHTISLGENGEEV
How it was run: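 Rat cerebral cortex homogenized in 50 mM Tris-HCl, pH 7.6, centrifuged twice at 20000 × g and resuspended at 10 mg wet weight/ml. Tissue incubated with [3H]-prazosin (19.5 Ci/mmol) and test compound for 30 min at 25 °C. Samples filtered on GF/B and counted by scintillation; three-parameter logistic fit of percent binding.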

[2] = target: Adrenergic receptor alpha-1 (Rattus norvegicus) (UniProt P15823+P23944+P43140); assay: Antagonist activity at alpha1 adrenoceptor in Wistar rat denuded thoracic aorta rings assessed as inhibition of phenylephrine-induced contraction after 20 mins; assay type: functional, tissue-based
How it was run: (§1)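 Male Wistar rats (200-350 g) anaesthetised with thiopental sodium (75 mg/kg ip). Endothelium-denuded thoracic aortic rings, about 4 mm, held in Krebs-Henseleit at 37 °C, pH 7.4, gassed O2/CO2 19:1. Cumulative phenylephrine curves run over 3×10⁻⁹–3×10⁻⁶ M, before and after 20 min with one antagonist concentration per ring (3–4 levels), 60 min recovery between curves. Schild pA2 used if slope is unity, otherwise pKB; ≥5 experiments.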

[3] = target: T1, Adrenergic receptor alpha-1; assay: Competitive antagonist activity at alpha1 adrenoceptor in Wistar rat denuded thoracic aorta rings assessed as inhibition of phenylephrine-induced contractions after 20 mins; assay type: functional, tissue-based; how it was run: as §1

| SMILES | Ki [1] | inhibition [2] | pKb [2] | pA2 [3] |
| --- | --- | --- | --- | --- |
| COc1ccc(/C=C2\NC(=O)N(CC(O)CN3CCN(c4ccccc4OC)CC3)C2=O)c(OC)c1.Cl (racemic) | 52.2 nM | Dose-dependent effect | 8.95 | – |
| CCOc1ccccc1N1CCN(CC(O)CN2C(=O)N/C(=C\c3ccc(OC)cc3OC)C2=O)CC1.Cl (racemic) | 231 nM | – | – | – |
| Cl.O=C1N/C(=C\c2ccc(Cl)cc2)C(=O)N1CC(O)CN1CCN(c2ccccc2)CC1 (racemic) | 3700 nM | – | – | – |
| CCOc1ccccc1N1CCN(CC(O)CN2C(=O)N/C(=C\c3ccc(Cl)cc3)C2=O)CC1.Cl (racemic) | 59.1 nM | Dose-dependent effect | 9.01 | – |
| CCOc1ccccc1N1CCN(CC(O)CN2C(=O)N/C(=C\c3ccccc3)C2=O)CC1.Cl (racemic) | 91.4 nM | Dose-dependent effect | 7.66 | – |
| COc1ccc(/C=C2\NC(=O)N(CC(O)CN3CCN(c4ccccc4OC)CC3)C2=O)cc1OC.Cl (racemic) | 44.5 nM | Dose-dependent effect | – | 7.56 |
| CCOc1ccccc1N1CCN(CC(O)CN2C(=O)N/C(=C\c3ccc(N(C)C)cc3)C2=O)CC1.Cl (racemic) | 8700 nM | – | – | – |

Results, then the compound that gave them:

| Ki [1] | inhibition [2] | pKb [2] | pA2 [3] | SMILES |
| --- | --- | --- | --- | --- |
| 834.9 nM | – | – | – | COc1ccccc1N1CCN(CC(O)CN2C(=O)N/C(=C\c3ccc(N(C)C)cc3)C2=O)CC1.Cl (racemic) |
| 318.8 nM | – | – | – | COc1cccc(/C=C2\NC(=O)N(CC(O)CN3CCN(c4ccccc4)CC3)C2=O)c1OC.Cl (racemic) |
| 72.1 nM | Dose-dependent effect | 7.53 | – | CCOc1ccccc1N1CCN(CC(O)CN2C(=O)N/C(=C\c3cccc(OC)c3OC)C2=O)CC1.Cl (racemic) |
| 285.9 nM | – | – | – | COc1ccccc1N1CCN(CC(O)CN2C(=O)N/C(=C\c3ccccc3)C2=O)CC1.Cl (racemic) |
| 86.3 nM | Dose-dependent effect | 7.58 | – | COc1ccccc1N1CCN(CC(O)CN2C(=O)N/C(=C\c3ccc(Cl)cc3)C2=O)CC1.Cl (racemic) |
| 70 nM | Dose-dependent effect | – | 7.55 | COc1ccccc1N1CCN(CC(O)CN2C(=O)N/C(=C\c3cccc(OC)c3OC)C2=O)CC1.Cl (racemic) |
| 197.6 nM | – | – | – | COc1ccc(/C=C2\NC(=O)N(CC(O)CN3CCN(c4ccccc4)CC3)C2=O)cc1OC.Cl (racemic) |
